Shown are actives, neighbours in structure and some others; about 1.8% of the full set was active somewhere.
M4 antag – blocks acetylcholine activation of human M4 receptor. P08173. CHO-hM4 cells, ACh EC80, Fluo-8 calcium fluorescence. inhibition, % at 3 µM. actives 0.73% (n = 360,000). AID 624125;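 active means inhibition above its plate's cutoff, the mean inhibition of sample wells plus 3 SD, cut at about 27% in these data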;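 further: 0% = acetylcholine EC80 with DMSO and 100% = DMSO without agonist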
Target sequence (P08173 whole entry, looked up): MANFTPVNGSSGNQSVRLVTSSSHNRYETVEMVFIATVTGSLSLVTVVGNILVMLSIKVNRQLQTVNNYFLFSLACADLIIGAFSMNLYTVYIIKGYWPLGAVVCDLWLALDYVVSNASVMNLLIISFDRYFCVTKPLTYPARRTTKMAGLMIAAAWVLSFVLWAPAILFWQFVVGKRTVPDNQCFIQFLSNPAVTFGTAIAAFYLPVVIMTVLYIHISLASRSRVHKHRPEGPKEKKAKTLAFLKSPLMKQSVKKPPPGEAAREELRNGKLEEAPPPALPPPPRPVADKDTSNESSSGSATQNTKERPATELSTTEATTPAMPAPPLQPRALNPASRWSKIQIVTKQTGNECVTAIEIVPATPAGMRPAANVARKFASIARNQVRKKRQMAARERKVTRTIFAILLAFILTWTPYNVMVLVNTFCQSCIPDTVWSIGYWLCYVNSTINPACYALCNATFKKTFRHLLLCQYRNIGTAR
M4 ag – agonists of human muscarinic M4 receptor (CHRM4) | actives 0.14% (n = 360,000) | CHO-K1 hM4/Gqi5, Fluo-8 calcium fluorescence; vehicle 0%, full acetylcholine response 100% | activation, % at 3 µM | AID 624127 | P08173;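 active means activation above the run mean over all test wells plus 3 SD, cut at about 32% in these data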;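 further: peak over basal fluorescence ratio per well then scaled between controls; 0% = DMSO wells and 100% = acetylcholine at EC100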
CHRM5 agonist – agonists of human muscarinic M5 receptor (CHRM5); P08912; CHO-K1 hM5 cells, Fluo-8 calcium fluorescence; 0% DMSO wells, 100% maximal acetylcholine response; activation, % at 3 µM; actives 0.19% (n = 360,000);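 active means activation above the run's mean over test compounds plus 3 SD, cut at about 23% in these data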;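 further: signal is peak over basal fluorescence ratio across the kinetic read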
CHRM5 PAM – potentiates acetylcholine response at human M5 receptor; P08912; CHO-K1 hM5, Fluo-8 calcium, ACh EC20 PAM; 0% = ACh EC20, 100% = ACh EC100; activation, % at 3 µM; actives 0.3% (n = 360,000); AID 624038;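 active means activation above the run cutoff, the mean activation of all test compounds plus 3 SD, cut at about 18% in these data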
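Probe or stimulus: acetylcholine, EC20 level; Assay system: human M5 receptor in CHO-K1 cells; Schedule: compound preincubation 140 s before EC20 acetylcholine addition; Technique: intracellular calcium via Fluo-8 fluorescence; Dosing: single-point, 3 µM nominal; Read-out basis: percent activation from peak-over-basal fluorescence ratio, scaled EC20-to-EC100 acetylcholine; Repeats: one well per compound, no replicates.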
M5 antag – CHRM5 antagonism in calcium assay; CHO-hM5 cells, Fluo-8 calcium fluorescence, ACh EC80; inhibition, % at 3 µM; actives 0.59% (n = 360,000);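 active means inhibition above a per-plate cutoff, the mean of that plate's test compounds plus 3 SD, cut at about 27% in these data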;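 further: 0% = acetylcholine EC80 with DMSO and 100% = DMSO without agonist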
M4 PAM – potentiates acetylcholine response at human M4 receptor. P08173. CHO-K1 hM4/Gqi5, Fluo-8 calcium fluorescence, ACh EC20; 0% = ACh EC20, 100% = maximal ACh. activation, % at 3 µM. actives 0.4% (n = 360,000). AID 624126;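 active means activation above its plate's cutoff, the mean activation of sample wells plus 3 SD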
Numbers without * were called inactive.

SMILES	M4 antag	M4 ag	CHRM5 agonist	CHRM5 PAM	M5 antag	M4 PAM
C/C(=N\NC(=O)c1nnn(-c2nonc2N)c1CSc1ccc(C)cc1)c1cccs1	2.9	0.0	0.2	-3.1	-8.5	-6.2
Cc1ccc(C(=O)NCc2ccco2)cc1Br	-5.0	1.4	-1.1	-3.6	0.6	19.6*
COc1cccc(C(c2nnnn2-c2c(C)cccc2C)N2CCN(C/C=C/c3ccccc3)CC2)c1OC (stereo not given)	-26.0	-0.3	-7.6	-21.9	4.2	-9.7
CC(=O)Nc1c(NC(C)C)c2ccccc2oc1=O	-2.3	0.4	-1.5	21.8*	-1.6	9.4
Cc1noc(NS(=O)(=O)c2ccc(NC(=O)c3ccc(N4C(=O)c5ccccc5C4=O)cc3)cc2)c1C	-3.7	0.3	2.6	19.1*	-29.0	4.4
CCOC(=O)c1c(-c2ccc(C)o2)csc1NC(=O)COC(=O)c1cccs1	29.2*	11.0	2.0	-18.8	14.4	-15.5
Cc1cccc(C)c1NC(=O)CNCC(=O)Nc1c(C)cccc1C	1.1	0.3	-3.1	0.0	6.4	-2.7
O=C(Nc1ccccc1)C1CCCN(C(=O)c2ccc(Cl)cc2)C1 (stereo not given)	-10.7	3.8	5.5	-0.4	-11.1	3.2
Nc1c(C2CCCCC2)c(=O)on1C(=O)c1ccccc1	-12.5	2.0	1.4	11.5	-1.8	8.4
O=C(Nc1nnc(C23CC4CC(CC(C4)C2)C3)s1)c1ccc(N2C(=O)CCC2=O)cc1	59.7*	0.5	-0.1	-19.8	12.7	-16.2
Cc1ccc(C2=NNC(C(O)C(O)C(O)CO)S2)cc1 (stereo not given)	2.5	0.4	-0.5	29.7*	9.4	-3.3
Cc1cccc2c1N(CCOc1ccc(C(C)(C)C)cc1)C(=O)C2=O	6.1	-2.9	26.6*	-11.8	12.2	-11.0
CCC(=O)N1CCC1(C)C(=O)NS(=O)(=O)c1cccc(C#N)c1 (stereo not given)	-3.7	0.1	-3.4	3.6	10.8	5.4
COc1ccc(NC(=O)c2ccco2)cc1N	-8.6	2.8	-1.7	20.1*	-1.9	5.0
COc1cccc(OC(=O)c2cc3ccccc3oc2=O)c1	-16.9	1.4	-4.0	19.3*	-7.2	18.4*
Cc1c(NS(=O)(=O)c2cc(C(=O)NCC3CCCO3)cc(Cl)c2Cl)c(=O)n(-c2ccccc2)n1C (stereo not given)	-3.1	0.9	1.8	6.0	8.5	6.6
Cc1ccc2nc(CCc3nc4ccc(C)cc4[nH]3)[nH]c2c1	-0.9	1.3	2.6	5.1	-1.4	13.9*
COCCc1ccc(OC2(C)CCN(Cc3cccn3-c3nccs3)C2)cc1 (stereo not given)	8.2	3.2	-1.7	-5.5	-2.2	-7.5
O=C(Nc1ccccc1C(=O)O)c1cccc(NC(=O)c2ccc(Br)o2)c1	-7.0	-1.4	4.1	0.2	-4.8	18.4*
COc1ccc(OC)c(-c2nnc3n2N=C(c2ccc(OC(F)F)c(OCC4CC4)c2)CS3)c1	27.6*	0.6	-9.1	-39.8	21.5	-13.2
O=C(Cn1c(=O)n(-c2cccc(Cl)c2)c(=O)n1CC(=O)N1CCCCC1)N1CCCCC1	2.2	0.6	-2.2	-2.3	2.1	17.6
COc1cc([C@@H]2c3cc4c(cc3[C@H](O)[C@H]3COC(=O)[C@H]23)OCO4)cc(OC)c1OC	55.4*	1.6	0.8	-13.8	4.5	-16.4
CC1(c2ccc(OC(F)F)cc2)NC(=O)N(CC(=O)Nc2cccnc2Cl)C1=O (stereo not given)	7.9	27.6	43.3*	-11.6	8.3	-6.0
CC[N+](C)(CC)CCOC(=O)C(O)(c1ccccc1)C1CCCCC1 (stereo not given)	98.7*	0.2	-1.6	-18.3	98.0*	-17.8
CCOC(=O)c1[nH]ncc1CN1CCCC(C(=O)c2cccc(OC(C)C)c2)C1 (stereo not given)	8.8	0.3	-3.6	0.6	4.9	-4.2
SMILES	M4 antag	M4 ag	CHRM5 agonist	CHRM5 PAM	M5 antag	M4 PAM
O=C(N/N=C\c1cn(-c2ccccc2)nc1-c1ccccc1)c1ccc(Br)o1	27.1*	9.3	-3.5	-9.3	13.9	26.8
COc1ccccc1C(CC(=O)c1ccccc1)CC(=O)c1ccccc1	-6.7	-0.1	-2.8	-11.5	-4.3	-8.1
O=C(Nc1cc(C(F)(F)F)ccc1F)C1Cc2c(-c3ccccc3Oc3ccccc3)ccnc2O1 (stereo not given)	-0.8	-0.6	0.7	-0.1	0.4	-6.9
COC(=O)C1=C(C)NC2=C(C(=O)CC(C)(C)C2)C1c1ccccn1 (stereo not given)	-9.4	1.3	-0.7	4.2	0.6	12.6
O=C1NC2(CCCCC2)OC12CCCCC2	-1.9	0.7	-1.1	4.4	13.3	-0.2
CN1CCN(C2=Cc3ccccc3Sc3cc(F)ccc32)CC1	20.8	5.4	-13.1	-42.9	27.7*	-16.4
CCN(CC)CCSC(=O)C(c1ccccc1)c1ccccc1	96.0*	0.8	-1.5	-19.0	98.8*	-16.6
CCOC(=O)C1=C(N)Oc2c(oc(CO)cc2=O)C1c1ccc(Cl)cc1 (stereo not given)	10.6	1.1	2.5	18.3*	-2.0	-1.2
Cc1ccc(S(=O)(=O)Nc2ccc(N3CCCCC3)cc2)cc1	0.4	0.8	-1.7	-5.5	-12.8	-0.4
Cc1ccc(C(C)(C)C)c(OCCN2CCCC2)c1	17.3	1.6	-5.8	-17.2	14.5	-31.5
Cc1cc([N+](=O)[O-])ccc1-c1ccc(/C=N/NC(=O)c2ccc(Br)o2)o1	-9.2	0.0	246.4*	-2.7	-3.9	1.4
N=c1sccn1CC(=O)Nc1ccc(SC(F)F)cc1	-3.6	1.8	-4.3	8.0	4.9	1.8
CCOc1ccccc1N1CCN(C(=O)c2c(-c3c(F)cccc3Cl)noc2C)CC1	-9.7	13.0	3.0	-8.3	8.9	-5.2
Fc1ccc(Nc2ncnc3sccc23)cc1	-17.6	5.8	0.1	-0.8	6.4	1.7
COc1ccccc1NC(=O)C1=C(C)NC(=O)NC1c1ccc(C)cc1 (stereo not given)	32.1*	-0.4	-2.9	-6.4	0.5	-12.6
O=C(Nc1ccccc1C(=O)Nc1nnc(C(F)(F)F)s1)c1ccccc1	-9.7	9.6	1.5	-23.8	35.8*	-4.0
C=C(Cl)COc1ccc2c(C)cc(=O)oc2c1	8.0	-2.0	-3.9	18.1*	-13.9	10.0
OC(COc1ccccc1)CN1CCN(C(c2ccccc2)c2ccccc2)CC1 (stereo not given)	16.7	-1.1	-24.9	-31.6	17.4	-12.6
Cc1cccc(N2CCN(C(=O)c3ccc4c(c3)CCN4S(C)(=O)=O)CC2)c1C	-5.7	5.7	-3.4	0.1	-4.8	0.2
O=C(c1ccccn1)N1CCN(S(=O)(=O)c2cccc(Br)c2)CC1	11.0	0.5	-11.2	-12.1	2.6	-0.2
COc1ccc(CCNC(=O)c2ccc(CN3CCC(Cc4ccccc4)CC3)cc2)cc1	-4.7	3.8	-6.5	-7.8	5.0	-10.0

Bioassay records (PubChem BioAssay)
